Reference: ChEMBL document CHEMBL5712886, “Discovery and Characterization of GSK2801, a Selective Chemical Probe for the Bromodomains BAZ2A and BAZ2B” (J Med Chem, 2016)
Active and inactive are the calls of the source. No cut-off for these calls is given here.

What was measured:
[1] = target: T1, SWI/SNF-related matrix-associated actin-dependent regulator of chromatin subfamily A member 2 (Homo sapiens, UniProt P51531); assay: Binding affinity to biotinylated SMARCA2 (unknown origin) expressed in Escherichia coli at 0.2 to 1 uM by Biolayer Interferometric analysis; conditions: dose 0.2-1 µM
T1 sequence (P51531 whole entry): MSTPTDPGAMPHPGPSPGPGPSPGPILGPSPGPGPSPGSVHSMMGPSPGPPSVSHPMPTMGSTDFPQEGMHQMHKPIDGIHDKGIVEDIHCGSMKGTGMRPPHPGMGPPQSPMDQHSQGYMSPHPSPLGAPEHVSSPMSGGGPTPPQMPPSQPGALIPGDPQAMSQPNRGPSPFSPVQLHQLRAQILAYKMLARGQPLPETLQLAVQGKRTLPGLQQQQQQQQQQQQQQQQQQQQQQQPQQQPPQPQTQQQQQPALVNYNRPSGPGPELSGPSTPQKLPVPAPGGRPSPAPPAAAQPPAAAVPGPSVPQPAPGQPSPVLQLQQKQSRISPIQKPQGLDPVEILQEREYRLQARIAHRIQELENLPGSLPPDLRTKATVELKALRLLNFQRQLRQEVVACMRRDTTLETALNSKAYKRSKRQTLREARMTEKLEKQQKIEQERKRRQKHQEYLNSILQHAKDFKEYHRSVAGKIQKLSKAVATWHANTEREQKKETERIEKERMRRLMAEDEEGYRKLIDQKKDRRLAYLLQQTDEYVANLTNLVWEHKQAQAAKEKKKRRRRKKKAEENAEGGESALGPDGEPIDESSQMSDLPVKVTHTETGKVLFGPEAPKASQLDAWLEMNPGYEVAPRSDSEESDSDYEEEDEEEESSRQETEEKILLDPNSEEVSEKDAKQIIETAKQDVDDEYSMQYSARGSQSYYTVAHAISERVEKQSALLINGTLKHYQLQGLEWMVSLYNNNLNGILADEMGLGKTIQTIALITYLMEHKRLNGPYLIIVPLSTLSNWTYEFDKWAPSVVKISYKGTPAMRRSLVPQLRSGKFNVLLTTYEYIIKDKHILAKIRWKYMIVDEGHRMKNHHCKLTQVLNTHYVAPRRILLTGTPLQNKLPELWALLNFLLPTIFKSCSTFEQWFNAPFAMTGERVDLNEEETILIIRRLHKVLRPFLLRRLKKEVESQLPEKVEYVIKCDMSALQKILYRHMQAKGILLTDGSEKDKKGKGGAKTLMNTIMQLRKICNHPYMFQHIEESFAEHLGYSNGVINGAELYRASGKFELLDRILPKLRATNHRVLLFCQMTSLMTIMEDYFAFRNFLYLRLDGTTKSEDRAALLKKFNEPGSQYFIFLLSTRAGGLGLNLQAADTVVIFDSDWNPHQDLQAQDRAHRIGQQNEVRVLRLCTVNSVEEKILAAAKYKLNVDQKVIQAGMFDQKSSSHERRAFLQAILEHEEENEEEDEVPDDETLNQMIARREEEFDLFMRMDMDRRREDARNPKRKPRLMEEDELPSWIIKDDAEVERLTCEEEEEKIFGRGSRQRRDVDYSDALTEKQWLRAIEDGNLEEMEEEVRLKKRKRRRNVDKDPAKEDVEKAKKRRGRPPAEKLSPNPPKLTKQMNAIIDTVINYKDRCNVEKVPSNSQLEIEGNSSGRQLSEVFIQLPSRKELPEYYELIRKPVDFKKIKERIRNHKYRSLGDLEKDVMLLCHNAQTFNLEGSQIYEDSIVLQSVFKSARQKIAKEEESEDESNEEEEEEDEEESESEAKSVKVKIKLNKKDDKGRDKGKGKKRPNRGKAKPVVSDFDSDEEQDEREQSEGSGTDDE
Procedure, shortened: (§1)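 Bromodomains carrying a BirA biotin ligase targeting sequence, coexpressed with BirA in bacteria to give homogeneous in vivo biotin labelling, checked by mass spectrometry. Biotinylated proteins probed by biolayer interferometry with compound at two concentrations, 0.2 and 1.0 μM.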

[2] = target: Bromodomain-containing protein 3 (Homo sapiens) (UniProt Q15059); assay: Binding affinity to biotinylated BRD3 bromodomain-2 (unknown origin) expressed in Escherichia coli at 0.2 to 1 uM by Biolayer Interferometric analysis; conditions: dose 0.2-1 µM; procedure, shortened: as §1
[3] = target: Transcription initiation factor TFIID subunit 1-like (Homo sapiens) (UniProt Q8IZX4); assay: Binding affinity to biotinylated TAF1L bromodomain-2 (unknown origin) expressed in Escherichia coli at 0.2 to 1 uM by Biolayer Interferometric analysis; conditions: dose 0.2-1 µM; procedure, shortened: as §1
Transcription initiation factor TFIID subunit 1-like (Homo sapiens), sequence (Q8IZX4 whole entry, the tested form may be a part): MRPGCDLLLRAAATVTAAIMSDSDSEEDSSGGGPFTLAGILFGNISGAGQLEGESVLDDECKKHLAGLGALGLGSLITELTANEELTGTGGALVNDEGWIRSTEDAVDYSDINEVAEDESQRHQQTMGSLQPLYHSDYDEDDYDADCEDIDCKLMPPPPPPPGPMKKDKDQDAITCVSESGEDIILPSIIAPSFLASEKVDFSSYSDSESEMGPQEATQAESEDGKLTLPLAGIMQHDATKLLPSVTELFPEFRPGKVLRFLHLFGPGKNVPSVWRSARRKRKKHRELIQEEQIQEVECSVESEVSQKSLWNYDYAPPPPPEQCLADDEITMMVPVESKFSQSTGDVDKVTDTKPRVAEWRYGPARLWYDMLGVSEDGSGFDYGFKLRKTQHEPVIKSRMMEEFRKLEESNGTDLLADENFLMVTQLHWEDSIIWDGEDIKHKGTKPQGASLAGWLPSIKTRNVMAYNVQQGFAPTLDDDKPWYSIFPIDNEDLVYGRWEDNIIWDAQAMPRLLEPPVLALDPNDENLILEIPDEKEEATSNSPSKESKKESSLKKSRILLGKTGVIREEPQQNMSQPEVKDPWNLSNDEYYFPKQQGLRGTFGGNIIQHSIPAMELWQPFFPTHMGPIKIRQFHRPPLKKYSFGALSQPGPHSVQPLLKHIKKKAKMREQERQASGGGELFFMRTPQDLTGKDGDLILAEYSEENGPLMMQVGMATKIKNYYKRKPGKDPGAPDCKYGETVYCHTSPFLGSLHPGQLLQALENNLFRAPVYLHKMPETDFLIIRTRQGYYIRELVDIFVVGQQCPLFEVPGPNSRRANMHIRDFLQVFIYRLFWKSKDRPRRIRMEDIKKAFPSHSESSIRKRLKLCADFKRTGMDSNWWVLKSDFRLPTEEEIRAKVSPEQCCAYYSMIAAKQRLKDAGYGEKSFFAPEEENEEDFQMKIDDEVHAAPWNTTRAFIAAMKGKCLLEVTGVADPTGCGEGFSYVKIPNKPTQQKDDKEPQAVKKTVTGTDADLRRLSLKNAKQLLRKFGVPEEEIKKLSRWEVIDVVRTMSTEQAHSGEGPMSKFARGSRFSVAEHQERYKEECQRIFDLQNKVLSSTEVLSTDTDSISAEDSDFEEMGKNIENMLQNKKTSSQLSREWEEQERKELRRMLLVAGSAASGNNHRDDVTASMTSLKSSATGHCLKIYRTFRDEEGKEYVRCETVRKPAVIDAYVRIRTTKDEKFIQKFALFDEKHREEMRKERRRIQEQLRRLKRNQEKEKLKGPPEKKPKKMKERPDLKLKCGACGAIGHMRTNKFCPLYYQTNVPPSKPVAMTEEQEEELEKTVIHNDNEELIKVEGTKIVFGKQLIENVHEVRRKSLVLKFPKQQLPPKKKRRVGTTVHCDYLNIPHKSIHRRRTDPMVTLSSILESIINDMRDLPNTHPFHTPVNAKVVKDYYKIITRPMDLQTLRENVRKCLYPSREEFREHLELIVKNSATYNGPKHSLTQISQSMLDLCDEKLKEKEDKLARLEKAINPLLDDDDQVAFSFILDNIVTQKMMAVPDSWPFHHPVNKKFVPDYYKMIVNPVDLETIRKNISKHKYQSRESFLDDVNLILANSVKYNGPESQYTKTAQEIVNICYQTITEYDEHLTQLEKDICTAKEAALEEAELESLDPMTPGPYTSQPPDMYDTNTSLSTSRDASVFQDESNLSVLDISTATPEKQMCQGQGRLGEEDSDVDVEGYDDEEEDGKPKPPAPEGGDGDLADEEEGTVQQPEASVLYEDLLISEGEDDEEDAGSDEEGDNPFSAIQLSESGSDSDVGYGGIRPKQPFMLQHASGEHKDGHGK

[4] = target: Bromodomain adjacent to zinc finger domain protein 2B (Homo sapiens) (UniProt Q9UIF8); assay: Binding affinity to BAZ2B in human HuT78 cell extract up to 50 uM using GSK2801 affinity matrix by chemoproteomic competition binding assay; type: cell-free
[5] = target: Protein polybromo-1 (Homo sapiens) (UniProt Q86U86); assay: Binding affinity to biotinylated PB1 bromodomain-2 (unknown origin) expressed in Escherichia coli at 0.2 to 1 uM by Biolayer Interferometric analysis; conditions: dose 0.2-1 µM; procedure, shortened: as §1
Protein polybromo-1 (Homo sapiens), sequence (Q86U86 whole entry): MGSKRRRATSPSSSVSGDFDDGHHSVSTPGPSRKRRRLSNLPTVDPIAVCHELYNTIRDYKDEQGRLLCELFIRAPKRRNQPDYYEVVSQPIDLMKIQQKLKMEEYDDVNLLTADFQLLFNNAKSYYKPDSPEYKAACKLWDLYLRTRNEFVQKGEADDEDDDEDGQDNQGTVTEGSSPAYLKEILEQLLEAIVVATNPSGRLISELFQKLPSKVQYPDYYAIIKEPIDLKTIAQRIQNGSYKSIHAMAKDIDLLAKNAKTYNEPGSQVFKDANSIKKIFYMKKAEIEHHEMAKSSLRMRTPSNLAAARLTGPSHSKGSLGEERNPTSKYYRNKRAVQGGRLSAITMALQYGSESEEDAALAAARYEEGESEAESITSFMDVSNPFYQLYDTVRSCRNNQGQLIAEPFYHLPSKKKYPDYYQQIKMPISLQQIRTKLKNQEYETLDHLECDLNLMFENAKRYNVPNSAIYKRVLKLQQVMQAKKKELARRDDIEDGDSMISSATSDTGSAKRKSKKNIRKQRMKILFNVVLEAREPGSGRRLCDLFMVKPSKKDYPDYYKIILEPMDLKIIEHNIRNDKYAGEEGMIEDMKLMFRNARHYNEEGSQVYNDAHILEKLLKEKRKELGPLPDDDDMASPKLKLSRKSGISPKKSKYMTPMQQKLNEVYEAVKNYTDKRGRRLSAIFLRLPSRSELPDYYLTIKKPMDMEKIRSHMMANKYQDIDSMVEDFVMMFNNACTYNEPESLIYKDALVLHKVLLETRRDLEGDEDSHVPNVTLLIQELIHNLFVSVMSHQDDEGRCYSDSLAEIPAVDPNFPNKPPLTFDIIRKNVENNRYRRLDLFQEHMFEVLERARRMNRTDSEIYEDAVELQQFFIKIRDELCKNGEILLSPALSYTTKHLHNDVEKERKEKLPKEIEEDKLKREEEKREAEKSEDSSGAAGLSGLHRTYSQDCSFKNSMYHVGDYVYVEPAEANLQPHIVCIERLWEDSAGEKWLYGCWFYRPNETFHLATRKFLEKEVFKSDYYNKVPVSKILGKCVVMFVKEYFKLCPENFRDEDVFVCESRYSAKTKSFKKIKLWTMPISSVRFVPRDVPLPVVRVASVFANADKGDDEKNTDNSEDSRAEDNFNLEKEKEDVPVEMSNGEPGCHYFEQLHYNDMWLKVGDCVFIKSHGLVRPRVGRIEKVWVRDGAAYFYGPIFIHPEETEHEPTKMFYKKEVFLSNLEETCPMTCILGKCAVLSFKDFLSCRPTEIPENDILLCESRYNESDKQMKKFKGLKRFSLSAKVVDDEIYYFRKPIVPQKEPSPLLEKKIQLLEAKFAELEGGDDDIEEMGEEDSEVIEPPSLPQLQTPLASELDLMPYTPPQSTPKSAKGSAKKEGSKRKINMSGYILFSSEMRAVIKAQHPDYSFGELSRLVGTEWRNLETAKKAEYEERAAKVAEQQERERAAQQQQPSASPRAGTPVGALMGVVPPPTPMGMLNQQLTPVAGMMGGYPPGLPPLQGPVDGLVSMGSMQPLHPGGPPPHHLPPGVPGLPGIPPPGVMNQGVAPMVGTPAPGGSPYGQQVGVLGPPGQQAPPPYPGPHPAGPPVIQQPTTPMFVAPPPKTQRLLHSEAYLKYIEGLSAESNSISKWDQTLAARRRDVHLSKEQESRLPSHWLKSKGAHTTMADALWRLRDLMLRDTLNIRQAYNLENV

[6] = target: Protein polybromo-1 (Homo sapiens) (UniProt Q86U86); assay: Binding affinity to biotinylated PB1 bromodomain-6 (unknown origin) expressed in Escherichia coli at 0.2 to 1 uM by Biolayer Interferometric analysis; conditions: dose 0.2-1 µM; procedure, shortened: as §1
[7] = target: T1, SWI/SNF-related matrix-associated actin-dependent regulator of chromatin subfamily A member 2; assay: Binding affinity to SMARCA2 in human HuT78 cell extract using GSK2801 affinity matrix by chemoproteomic competition binding assay; type: cell-free
[8] = target: Bromodomain-containing protein 2 (Homo sapiens) (UniProt P25440); assay: Binding affinity to biotinylated BRD2 bromodomain-1 (unknown origin) expressed in Escherichia coli at 0.2 to 1 uM by Biolayer Interferometric analysis; conditions: dose 0.2-1 µM; procedure, shortened: as §1
[9] = target: CREB-binding protein (Homo sapiens) (UniProt Q92793); assay: Binding affinity to biotinylated CREBBP (unknown origin) expressed in Escherichia coli at 0.2 to 1 uM by Biolayer Interferometric analysis; conditions: dose 0.2-1 µM; procedure, shortened: as §1
[10] = target: Bromodomain testis-specific protein (Homo sapiens) (UniProt Q58F21); assay: Binding affinity to biotinylated BRDT bromodomain-2 (unknown origin) expressed in Escherichia coli at 0.2 to 1 uM by Biolayer Interferometric analysis; conditions: dose 0.2-1 µM; procedure, shortened: as §1
[11] = target: Transcription initiation factor TFIID subunit 1-like (Homo sapiens) (UniProt Q8IZX4); assay: Binding affinity to biotinylated TAF1L bromodomain-1 (unknown origin) expressed in Escherichia coli at 0.2 to 1 uM by Biolayer Interferometric analysis; conditions: dose 0.2-1 µM; procedure, shortened: as §1
[12] = target: Histone acetyltransferase p300 (Homo sapiens) (UniProt Q09472); assay: Binding affinity to biotinylated EP300 (unknown origin) expressed in Escherichia coli at 0.2 to 1 uM by Biolayer Interferometric analysis; conditions: dose 0.2-1 µM; procedure, shortened: as §1
[13] = target: Transcription initiation factor TFIID subunit 1 (Homo sapiens) (UniProt P21675); assay: Binding affinity to biotinylated TAF1 bromodomain-2 (unknown origin) expressed in Escherichia coli at 0.2 to 1 uM by Biolayer Interferometric analysis; conditions: dose 0.2-1 µM; procedure, shortened: as §1
[14] = target: Bromodomain adjacent to zinc finger domain protein 2A (Homo sapiens) (UniProt Q9UIF9); assay: Binding affinity to BAZ2A in human HuT78 cell extract up to 50 uM using GSK2801 affinity matrix by chemoproteomic competition binding assay; type: cell-free
[15] = target: Bromodomain testis-specific protein (Homo sapiens) (UniProt Q58F21); assay: Binding affinity to biotinylated BRDT bromodomain-1 (unknown origin) expressed in Escherichia coli at 0.2 to 1 uM by Biolayer Interferometric analysis; conditions: dose 0.2-1 µM; procedure, shortened: as §1
[16] = target: Transcription intermediary factor 1-beta (Homo sapiens) (UniProt Q13263); assay: Binding affinity to biotinylated TRIM28 (unknown origin) expressed in Escherichia coli at 0.2 to 1 uM by Biolayer Interferometric analysis; conditions: dose 0.2-1 µM; procedure, shortened: as §1
[17] = target: Tyrosine-protein kinase BAZ1B (Homo sapiens) (UniProt Q9UIG0); assay: Binding affinity to biotinylated BAZ1B (unknown origin) expressed in Escherichia coli at 0.2 to 1 uM by Biolayer Interferometric analysis; conditions: dose 0.2-1 µM; procedure, shortened: as §1
[18] = target: ATPase family AAA domain-containing protein 2 (Homo sapiens) (UniProt Q6PL18); assay: Binding affinity to biotinylated ATAD2 (unknown origin) expressed in Escherichia coli at 0.2 to 1 uM by Biolayer Interferometric analysis; conditions: dose 0.2-1 µM; procedure, shortened: as §1
[19] = target: Transcription intermediary factor 1-alpha (Homo sapiens) (UniProt O15164); assay: Binding affinity to biotinylated TIF1 bromodomain-1 (unknown origin) expressed in Escherichia coli at 0.2 to 1 uM by Biolayer Interferometric analysis; conditions: dose 0.2-1 µM; procedure, shortened: as §1
[20] = target: SWI/SNF-related matrix-associated actin-dependent regulator of chromatin subfamily A member 4 (Homo sapiens, UniProt P51532); assay: Binding affinity to SMARCA4 in human HUT78 cell extract using GSK2801 affinity matrix by chemoproteomic competition binding assay; type: cell-free
[21] = target: Protein polybromo-1 (Homo sapiens) (UniProt Q86U86); assay: Binding affinity to biotinylated PB1 bromodomain-1 (unknown origin) expressed in Escherichia coli at 0.2 to 1 uM by Biolayer Interferometric analysis; conditions: dose 0.2-1 µM; procedure, shortened: as §1

Activity [1]: inactive
Activity [2]: inactive
Activity [3]: inactive
Activity [4]: inactive
Activity [5]: inactive
Activity [6]: inactive
Kd [7]: 15.8 µM
Activity [8]: inactive
Activity [9]: inactive
Activity [10]: inactive
Activity [11]: inactive
Activity [12]: inactive
Activity [13]: inactive
Activity [14]: inactive
Activity [15]: inactive
Activity [16]: inactive
Activity [17]: inactive
Activity [18]: inactive
Activity [19]: inactive
Kd [20]: 15.8 µM
Activity [21]: inactive
Structure (SMILES): CCCOc1ccn2c(C(C)=O)cc(-c3cccc(OC)c3)c2c1
